Measured values reported in ChEMBL document CHEMBL5346886 (Eur J Med Chem, 2023).
Values after ≈ are worked out from the molar mass of the structure shown. Active and inactive are the calls of the source. No cut-off for these calls is given here.

Legend:
Murine hepatitis virus [1] = experiment: Antiviral activity against Murine hepatitis virus-A59 infected in mouse L929 cells assessed as reduction in viral copy pre-infected with cell for 1 hrs followed by compound addition and measured after 48 hrs by RT-qPCR analysis; format: functional, organism-based; conditions: Murine coronavirus
Method in brief: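 L929 cells in DMEM with 10% FBS were washed serum-free at 80% confluence and infected with MHV-A59 at MOI 0.01 for 1 h at 37 °C. Compounds were added at 0.1–100 μmol/L, with DMSO as blank control. After 48 h at 37 °C, the viral M gene in supernatant was measured by qRT-PCR. Percent inhibition was derived from copy number and EC50 from curve fitting.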

[2] = Solubility of the compound; format: physicochemical
[3] = Stability in human plasma assessed as half-life; format: ADME, cell-free
[4] = AUC (0 to infinity) in Sprague-Dawley rat at 5 mg/kg, iv administered as single dose and measured at 0.083 to 24 hrs by LC-MS/MS analysis; format: ADME, organism-based; design: time upper 24 hrs, dose 5 mg/kg, time lower 0.083 hrs, route iv; conditions: in vivo
[5] = AUC (0 to infinity) in Sprague-Dawley rat at 25 mg/kg, po administered as single dose and measured at 0.25 to 24 hrs by LC-MS/MS analysis; format: ADME, organism-based; design: time upper 24 hrs, time lower 0.25 hrs, dose 25 mg/kg, route po; conditions: in vivo
Murine hepatitis virus [6] = experiment: Antiviral activity against murine hepatitis virus-A59 infected in BALB/c mouse assessed as reduction in IL-1beta production in liver at 70 mg/kg, po administered once daily one hour post infection and measured after 3 days by ELISA analysis; format: functional, organism-based; conditions: time 3.0 day
Method in brief: (§1)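 MHV-A59 was inoculated intranasally into male BALB/c mice (30 μL, TCID50 = 10−7.125/100 μL), with oral dosing once daily from 1 hpi for four days. At 3 dpi, 0.1 g lung or liver from 4 mice per group was homogenized in 0.9 mL water at 4 °C and centrifuged. Supernatant IFN-β was read by ELISA; TNF-α, IFN-γ, IL-1β, IL-6 and CXCL10 by multi-analyte kit, with OD 450 nm against standards.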

[7] = Oral bioavailability in Sprague-Dawley rat at 25 mg/kg administered as single dose and measured at 0.25 to 24 hrs by LC-MS/MS analysis; format: ADME, organism-based; conditions: in vivo, time 0.25-24 hrs
Murine hepatitis virus [8] = experiment: Antiviral activity against murine hepatitis virus-A59 infected in BALB/c mouse assessed as reduction in IFN-beta production in liver at 70 mg/kg, po administered once daily one hour post infection and measured after 3 days by ELISA analysis; format: functional, organism-based; conditions: time 3.0 day; method in brief: as §1
Murine hepatitis virus [9] = experiment: Antiviral activity against murine hepatitis virus-A59 infected in BALB/c mouse assessed as reduction in IFN-gamma production in liver at 70 mg/kg, po administered once daily one hour post infection and measured after 3 days by ELISA analysis; format: functional, organism-based; conditions: time 3.0 day; method in brief: as §1
Murine hepatitis virus [10] = experiment: Antiviral activity against murine hepatitis virus-A59 infected in BALB/c mouse assessed as reduction in CXCL10 production in liver at 70 mg/kg, po administered once daily one hour post infection and measured after 3 days by ELISA analysis; format: functional, organism-based; conditions: time 3.0 day; method in brief: as §1
Murine hepatitis virus [11] = experiment: Antiviral activity against Murine hepatitis virus-A59 infected in mouse L929 cells assessed as reduction in viral copy pre-infected with cell for 1 hrs followed by compound addition and measured after 48 hrs in the presence of remdesivir by RT-qPCR analysis; format: functional, organism-based
Method in brief: (§2)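 L929 cells in DMEM with 10% FBS were seeded for 24 h to 80% confluence and washed thrice with serum-free medium. Cells were infected with MHV-A59 at MOI 0.01 for 1 h at 37 °C, then compound was added, with DMSO as the blank control. After 48 h at 37 °C, cells and supernatants were taken for qRT-PCR of viral copies. Inhibition was calculated from copy number and fitted for EC50.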

[12] = Tmax in Sprague-Dawley rat at 5 mg/kg, iv administered as single dose and measured at 0.083 to 24 hrs by LC-MS/MS analysis; format: ADME, organism-based; conditions: in vivo, time 0.083-24 hrs
Murine hepatitis virus [13] = experiment: Antiviral activity against Murine hepatitis virus-A59 infected in mouse L929 cells assessed as reduction in viral copy upto 200 uM pre-infected with cell for 1 hrs followed by compound addition and measured after 48 hrs by RT-qPCR analysis; format: functional, organism-based; method in brief: as §2
[14] = Cmax in Sprague-Dawley rat at 25 mg/kg, po administered as single dose and measured at 0.25 to 24 hrs by LC-MS/MS analysis; format: ADME, organism-based; design: dose 25 mg/kg, time 0.25-24 hrs, route po; conditions: in vivo
Murine hepatitis virus [15] = experiment: Antiviral activity against murine hepatitis virus-A59 infected in BALB/c mouse assessed as reduction in TNF-alpha production in liver at 70 mg/kg, po administered once daily one hour post infection and measured after 3 days by ELISA analysis; format: functional, organism-based; conditions: time 3.0 day; method in brief: as §1
Murine hepatitis virus [16] = experiment: Antiviral activity against murine hepatitis virus-A59 infected in BALB/c mouse assessed as reduction in IL6 production in liver at 70 mg/kg, po administered once daily one hour post infection and measured after 3 days by ELISA analysis; format: functional, organism-based; conditions: time 3.0 day; method in brief: as §1
[17] = Tmax in Sprague-Dawley rat at 25 mg/kg, po administered as single dose and measured at 0.25 to 24 hrs by LC-MS/MS analysis; format: ADME, organism-based; conditions: in vivo, time 0.25-24 hrs
[18] = Cmax in Sprague-Dawley rat at 5 mg/kg, iv administered as single dose and measured at 0.083 to 24 hrs by LC-MS/MS analysis; format: ADME, organism-based; design: dose 5 mg/kg, time 0.083-24 hrs, route iv; conditions: in vivo
Murine hepatitis virus [19] = experiment: Antiviral activity against murine hepatitis virus-A59 infected in BALB/c mouse assessed as inhibition of viral replication in lungs at 70 mg/kg, po administered once daily one hour post infection and measured after 3 days by qRT-PCR analysis; format: functional, organism-based; conditions: time 3.0 day
Method in brief: (§3)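 SPF male BALB/c mice aged 3–4 weeks were put under isoflurane and inoculated intranasally with 30 μL MHV-A59 (TCID50 = 10−7.125/100 μL) in PBS. Oral dosing once daily in 15% Cremophor EL/82.5% PBS/2.5% DMSO started at 1 hpi and ran for four days; groups had 12 mice. At 3 dpi, 4 mice per group were killed and lung and liver M-gene copies measured by qRT-PCR.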

Murine hepatitis virus [20] = experiment: Antiviral activity against murine hepatitis virus-A59 infected in BALB/c mouse assessed as inhibition of viral replication in liver at 70 mg/kg, po administered once daily one hour post infection and measured after 3 days by qRT-PCR analysis; format: functional, organism-based; conditions: time 3.0 day; method in brief: as §3
Murine hepatitis virus [21] = experiment: Antiviral activity against murine hepatitis virus-A59 infected in BALB/c mouse assessed as reduction in mortality at 100 mg/kg, po administered once daily one hour post infection and measured after 23 days; format: functional, organism-based; conditions: time 23.0 day
Method in brief: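 After intranasal MHV-A59 inoculation (30 μL, TCID50 = 10−7.125/100 μL), 3–4-week-old male BALB/c mice received oral drug or vehicle once daily from 1 hpi for four days, 12 per group. The remaining mice were monitored daily for body weight, clinical signs and death until 23 dpi; survival curves were plotted.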

Murine hepatitis virus [22] = experiment: Antiviral activity against murine hepatitis virus-A59 infected in BALB/c mouse assessed as alleviation of interstitial pneumonia in lungs at 100 mg/kg, po administered once daily one hour post infection and measured after 3 days by H&E staining based analysis; format: functional, organism-based; conditions: time 3.0 day
Method in brief: (§4)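 In male BALB/c mice (3–4 weeks), MHV-A59 was given intranasally (30 μL, TCID50 = 10−7.125/100 μL). Oral dosing once daily in a Cremophor EL/PBS/DMSO vehicle began at 1 hpi and lasted four days. At 3 dpi, lungs and livers from 4 mice per group were fixed in zinc formalin and paraffin-embedded. Sections of about 4 μm were stained with H&E and examined at 200× and 400×.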

[23] = MRT (0 to infinity) in Sprague-Dawley rat at 5 mg/kg, iv administered as single dose and measured at 0.083 to 24 hrs by LC-MS/MS analysis; format: ADME, organism-based; conditions: in vivo, time 0.083-24 hrs
Murine hepatitis virus [24] = experiment: Antiviral activity against murine hepatitis virus-A59 infected in BALB/c mouse assessed as alleviation of thickened alveolar septa in lungs at 100 mg/kg, po administered once daily one hour post infection and measured after 3 days by H&E staining based analysis; format: functional, organism-based; conditions: time 3.0 day; method in brief: as §4
[25] = MRT (0 to infinity) in Sprague-Dawley rat at 25 mg/kg, po administered as single dose and measured at 0.25 to 24 hrs by LC-MS/MS analysis; format: ADME, organism-based; conditions: in vivo, time 0.25-24 hrs
Murine hepatitis virus [26] = experiment: Antiviral activity against murine hepatitis virus-A59 infected in BALB/c mouse assessed as alleviation of lymphocytes infiltration in lungs at 100 mg/kg, po administered once daily one hour post infection and measured after 3 days by H&E staining based analysis; format: functional, organism-based; conditions: time 3.0 day; method in brief: as §4
Murine hepatitis virus [27] = experiment: Antiviral activity against murine hepatitis virus-A59 infected in BALB/c mouse assessed as inhibition of viral replication in liver at 100 mg/kg, po administered once daily one hour post infection and measured after 3 days by qRT-PCR analysis; format: functional, organism-based; conditions: time 3.0 day; method in brief: as §3
Murine hepatitis virus [28] = experiment: Antiviral activity against murine hepatitis virus-A59 infected in BALB/c mouse assessed as inhibition of viral replication in lungs at 100 mg/kg, po administered once daily one hour post infection and measured after 3 days by qRT-PCR analysis; format: functional, organism-based; conditions: time 3.0 day; method in brief: as §3
Murine hepatitis virus [29] = experiment: Antiviral activity against murine hepatitis virus-A59 infected in BALB/c mouse assessed as alleviation of necrotic debris in lungs at 100 mg/kg, po administered once daily one hour post infection and measured after 3 days by H&E staining based analysis; format: functional, organism-based; conditions: time 3.0 day; method in brief: as §4
Murine hepatitis virus [30] = experiment: Antiviral activity against murine hepatitis virus-A59 infected in BALB/c mouse assessed as inhibition of viral titer in liver at 100 mg/kg, po administered once daily one hour post infection and measured after 3 days by qRT-PCR analysis; format: functional, organism-based; conditions: time 3.0 day; method in brief: as §3
Murine hepatitis virus [31] = experiment: Potency index, ratio of GS-441524 EC50 to test compound EC50 for antiviral activity against Murine hepatitis virus-A59 infected in mouse L929 cells assessed as reduction in viral copy pre-infected with cell for 1 hrs followed by compound addition and measured after 48 hrs by RT-qPCR analysis; format: functional

## CC(C(=O)OC[C@H]1O[C@@](C#N)(c2ccc3c(N)ncnn23)[C@H](O)[C@@H]1O)c1cccc(C(=O)c2ccccc2)c1 (stereo not given in full)
Murine hepatitis virus [1]
  EC50: 4.17 µM
[2]
  solubility: 1070 µM (≈ 566 µg/mL)
[3]
  t1/2: 3.3197 h

## CC(C)Cc1ccc(C(C)C(=O)O)cc1 (stereo not given) [IBUPROFEN]
[4]
  AUC: 67.1 uM.hr/L
[5]
  AUC: 263 uM.hr/L
Murine hepatitis virus [6]
  Activity: inactive
[7]
  F: 78.42%
Murine hepatitis virus [8]
  Activity: inactive
Murine hepatitis virus [9]
  Activity: inactive
Murine hepatitis virus [10]
  Activity: inactive
Murine hepatitis virus [11]
  Activity: inactive
[12]
  Tmax: 1.8 min
Murine hepatitis virus [13]
  Activity: inactive
[14]
  Cmax: 80.2 µM
Murine hepatitis virus [15]
  Activity: inactive
Murine hepatitis virus [16]
  Activity: inactive
[17]
  Tmax: 0.67 h
[18]
  Cmax: 41.8 µM
Murine hepatitis virus [19]
  Activity: inactive
Murine hepatitis virus [20]
  Activity: inactive

## N#C[C@@]1(c2ccc3c(N)ncnn23)O[C@H](COC(=O)Cc2ccccc2Nc2c(Cl)cccc2Cl)[C@@H](O)[C@H]1O
Murine hepatitis virus [1]
  EC50: 6.4 µM
[2]
  solubility: 3.7 µM (≈ 2.11 µg/mL)
[3]
  t1/2: 3.186 h

## COc1ccc2c(c1)c(CC(=O)OC[C@H]1O[C@@](C#N)(c3ccc4c(N)ncnn34)[C@H](O)[C@@H]1O)c(C)n2C(=O)c1ccc(Cl)cc1
Murine hepatitis virus [1]
  EC50: 10.1 µM
[2]
  solubility: 0.1 µM (≈ 0.0631 µg/mL)
[3]
  t1/2: 2.8345 h

## CCC(CC)COC(=O)[C@H](C)N[P@](=O)(OC[C@H]1O[C@@](C#N)(c2ccc3c(N)ncnn23)[C@H](O)[C@@H]1O)Oc1ccccc1
Murine hepatitis virus [1]
  EC50: 1.82 µM

## COc1ccc2cc([C@H](C)C(=O)OC[C@H]3O[C@@](C#N)(c4ccc5c(N)ncnn45)[C@H](O)[C@@H]3O)ccc2c1
Murine hepatitis virus [1]
  EC50: 8.65 µM
[2]
  solubility: 155 µM (≈ 78 µg/mL)
[3]
  t1/2: 3.0328 h

## N#C[C@@]1(c2ccc3c(N)ncnn23)O[C@H](CO)C(O)C1O (single isomer, unassigned) [GS-441524]
[4]
  AUC: 7.51 uM.hr/L
Murine hepatitis virus [21]
  Activity: Active
[5]
  AUC: 22.6 uM.hr/L
Murine hepatitis virus [22]
  Activity: inactive
[7]
  F: 60.31%
[23]
  MRT: 1.28 h
Murine hepatitis virus [1]
  EC50: 10 µM
Murine hepatitis virus [24]
  Activity: inactive
[25]
  MRT: 3.16 h
Murine hepatitis virus [26]
  Activity: inactive
Murine hepatitis virus [27]
  Activity: Active
[14]
  Cmax: 7.75 µM
Murine hepatitis virus [28]
  Activity: Active
Murine hepatitis virus [29]
  Activity: inactive
[18]
  Cmax: 5.67 µM
Murine hepatitis virus [30]
  Activity: Active

## CC(C(=O)OC[C@H]1O[C@@](C#N)(c2ccc3c(N)ncnn23)[C@H](O)[C@@H]1O)c1cccc(Oc2ccccc2)c1 (stereo not given in full)
Murine hepatitis virus [1]
  EC50: 1.27 µM
[2]
  solubility: 29 µM (≈ 15 µg/mL)
Murine hepatitis virus [31]
  Ratio EC50: 8
[3]
  t1/2: 2.8218 h
